Results reported in ChEMBL document CHEMBL3244290, “N-Alkyl derivatives of (+/-)-alpha-methyldopamine” (J Med Chem, 1979).
The source made the active and inactive calls. The rule behind the calls is not given here.

Key:
[1] = species: Felis catus; test: Inhibition of field stimulation-induced positive chronotrophic response in cat atria; assay type: functional; details: Cardiac atrium
[2] = species: Canis lupus familiaris; test: Inhibition of electric stimulated dog right cardioaccelerator nerve; assay type: functional
Method in brief: (§1)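 Dog cardioaccelerator nerve preparation under barbital (200 mg/kg) anaesthesia. Compounds given intravenously up to 1.0 mg/kg. Positive chronotropic responses read by cardiometer, with blood pressure taken from the right femoral artery.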

[3] = system: Canis familiaris; test: Increase in blood pressure in dog at 0.5 mg/kg, iv by cardiotachometer; assay type: functional, Canis lupus familiaris
Method in brief: (§2)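 Anaesthetised dog (barbital 200 mg/kg). Compounds given intravenously, highest dose tested 1.0 mg/kg. Blood pressure recorded from the right femoral artery and heart rate by cardiometer. Resting heart rate, blood pressure and positive chronotropic responses were assessed after dosing. Doses calculated as free base.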

[4] = system: Canis familiaris; test: Increase in resting heart rate in dog at 0.5 mg/kg, iv by cardiotachometer; assay type: functional, organism-based; set-up: dose 0.5 mg/kg; details: Canis lupus familiaris; method in brief: as §2
[5] = system: Canis familiaris; test: Toxicity in dog assessed as emesis at 2 mg/kg, sc; assay type: organism-based, Canis lupus familiaris; set-up: dose 2 mg/kg, route subcutaneous; details: in vivo
Method in brief: (§3)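 Unanaesthetised dogs. For emesis, compound given sc and dogs watched 45 min for an emetic response. For antagonism, compound given sc and apomorphine 100 μg/kg 15 min later.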

[6] = system: Canis familiaris; test: Inhibition of apomorphine-induced emesis in dog at 2 mg/kg, sc; assay type: functional, organism-based; set-up: dose 2 mg/kg; details: Canis lupus familiaris; method in brief: as §3
[7] = Toxicity in pigeon assessed as pecking; details: columbidae
Method in brief: (§4)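 Pigeons. Compounds given intramuscularly at up to 4 mg/kg to test induction of pecking. Antagonism of pecking induced by apomorphine (1.62 μM/kg) was also tested, and ED50 values were estimated.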

[8] = species: Felis catus; test: Inhibition of field stimulation-induced positive ionotrophic response in cat atria; assay type: functional; details: Cardiac atrium
[9] = system: Rattus norvegicus; test: Induction of rotation in rat with unilateral denervation of caudate nucleus at 4 mg/kg, sc; assay type: functional, organism-based; set-up: dose 4 mg/kg
Method in brief: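 Rats given a unilateral 6-hydroxydopamine injection into the substantia nigra. Compounds dosed subcutaneously and the rotations they induced were counted. Apomorphine served as the reference.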

[10] = system: Canis familiaris; test: Increase in heart rate in dog at 1 mg/kg, iv by cardiotachometer; assay type: functional, organism-based; set-up: dose 1 mg/kg; details: Canis lupus familiaris; method in brief: as §2
[11] = system: Canis familiaris; test: Increase in ionotrophic response in dog following field stimulation at 1 mg/kg, iv by cardiotachometer; assay type: functional, organism-based; set-up: dose 1 mg/kg; details: Canis lupus familiaris; method in brief: as §1
[12] = system: Canis familiaris; test: Increase in ionotrophic response in iv dosed dog following field stimulation assessed as minimum effective dose by cardiotachometer; assay type: functional, Canis lupus familiaris; set-up: unit not given here; method in brief: as §1
[13] = system: Columbidae; test: Inhibition of apomorphine-induced pecking in pigeon; assay type: functional; method in brief: as §4
[14] = system: Canis familiaris; test: Increase in heart rate in dog assessed as beats at 30 ug/kg, iv by cardiotachometer; assay type: functional, Canis lupus familiaris; method in brief: as §2
[15] = species: Rattus norvegicus; test: Toxicity in Sprague-Dawley rat assessed as locomotor hyperactivity treated bilateral injection into nucleus accumbens at 50 ug; assay type: organism-based; details: in vivo, other
Method in brief: (§5)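 Male Sprague-Dawley rats (250 ± 25 g) with stereotaxic guide cannulae aimed at the nucleus accumbens. Tested 10–14 days after surgery with a bilateral 1 μL infusion over 60 s; each rat used once and placement checked histologically. Locomotion counted by photocell cage. Stereotypy scored, where 3–4 = biting, gnawing or licking. Pretreatments given ip: α-methyl-p-tyrosine 250 mg/kg 6 h before, or haloperidol 0.1, propranolol 5 or aceperone 2.5 mg/kg 30 min before.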

[16] = species: Rattus norvegicus; test: Toxicity in Sprague-Dawley rat assessed as biting up to 50 ug injection into nucleus accumbens; assay type: organism-based; details: in vivo, other; method in brief: as §5
[17] = species: Rattus norvegicus; test: Toxicity in Sprague-Dawley rat assessed as gnawing up to 50 ug injection into nucleus accumbens; assay type: organism-based; details: in vivo, other; method in brief: as §5
[18] = species: Rattus norvegicus; test: Toxicity in Sprague-Dawley rat assessed as licking up to 50 ug injection into nucleus accumbens; assay type: organism-based; details: in vivo, other; method in brief: as §5
[19] = system: Mus musculus; test: Toxicity in albino B.K.W mouse assessed as climbing behaviour at 20 to 80 mg/kg, sc; assay type: organism-based; set-up: dose 20-80 mg/kg, route subcutaneous; details: in vivo
Method in brief: (§6)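 Mice dosed subcutaneously at 20, 40 and 80 mg/kg in 1 mL/kg, doses as free base. Climbing scored as all four paws on the wire, giving a climbing index (% time over 30 min after the first climb) and the maximum time of a single climb. Circling was tested in mice with a unilateral caudate-putamen electrolesion, pre-selected for circling of 7 or more revolutions/2 min in response to apomorphine. Stereotypy was also recorded.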

[20] = system: Mus musculus; test: Toxicity in albino B.K.W mouse assessed as circling behaviour at 20 to 80 mg/kg, sc; assay type: organism-based; set-up: dose 20-80 mg/kg, route subcutaneous; details: in vivo; method in brief: as §6
[21] = system: Mus musculus; test: Toxicity in albino B.K.W mouse assessed as stereotyped behaviour at 20 to 80 mg/kg, sc; assay type: organism-based; set-up: dose 20-80 mg/kg, route subcutaneous; details: in vivo; method in brief: as §6
[22] = system: Canis familiaris; test: Increase in blood pressure in dog at 30 ug/kg, iv by cardiotachometer; assay type: functional, Canis lupus familiaris; method in brief: as §2
[23] = system: Canis familiaris; test: Increase in resting heart rate in dog at […], iv by cardiotachometer; assay type: functional, organism-based; details: Canis lupus familiaris; method in brief: as §2
[24] = system: Canis familiaris; test: Increase in blood pressure in dog at 50 ug/kg, iv by cardiotachometer; assay type: functional, Canis lupus familiaris; method in brief: as §2
[25] = system: Canis familiaris; test: Increase in heart rate in dog assessed as beats at 50 ug/kg, iv by cardiotachometer; assay type: functional, Canis lupus familiaris; method in brief: as §2

SMILES | inhibition [1] | inhibition [2] | Activity [3] | Activity [4] | Activity [5] | Activity [6] | Activity [7] | inhibition [8] | Activity [15] | Activity [16] | Activity [17] | Activity [18] | Activity [19] | Activity [20] | Activity [21] | further results
CCNC(C)Cc1ccc(OC)c(OC)c1.Cl (racemic) | inactive | inactive | <=10 mmHg | inactive | Non-toxic | inactive | Non-toxic | inactive | – | – | – | – | – | – | – | –
COc1ccc(CC(C)NC(C)C)cc1OC.Cl (racemic) | inactive | inactive | <=10 mmHg | inactive | Non-toxic | inactive | Non-toxic | inactive | – | – | – | – | – | – | – | Activity [9]: inactive
COc1ccc(CC(C)N(C)C(C)C)cc1OC.Cl (racemic) | inactive | inactive | <=10 mmHg | inactive | Non-toxic | inactive | Non-toxic | inactive | – | – | – | – | – | – | – | Activity [10]: Active; Activity [11]: Active; MED [12]: 20; inhibition [13]: Active
Br.CC(C)NC(C)Cc1ccc(O)c(O)c1 (racemic) | inactive | inactive | – | – | Non-toxic | inactive | Non-toxic | inactive | Non-toxic | Non-toxic | Non-toxic | Non-toxic | Non-toxic | Non-toxic | Non-toxic | Activity [14]: 23 bpm; Activity [22]: 40%
Br.CC(C)N(C)C(C)Cc1ccc(O)c(O)c1 (racemic) | inactive | inactive | <=10 mmHg | inactive | Non-toxic | inactive | Non-toxic | inactive | Non-toxic | Non-toxic | Non-toxic | Non-toxic | Non-toxic | Non-toxic | Non-toxic | Activity [10]: Active; Activity [11]: Active; MED [12]: 20; inhibition [13]: Active
Br.CCCCNC(C)Cc1ccc(O)c(O)c1 (racemic) | inactive | inactive | <=10 mmHg | inactive | Non-toxic | inactive | Non-toxic | inactive | Non-toxic | Non-toxic | Non-toxic | Non-toxic | Non-toxic | Non-toxic | Non-toxic | –
Br.CCCCN(CCCC)C(C)Cc1ccc(O)c(O)c1 (racemic) | inactive | inactive | – | – | Non-toxic | inactive | Non-toxic | inactive | Non-toxic | Non-toxic | Non-toxic | Non-toxic | Non-toxic | Non-toxic | Non-toxic | –
Br.CC(Cc1ccc(O)c(O)c1)N(C)C (racemic) | inactive | inactive | – | – | Non-toxic | inactive | Non-toxic | inactive | Non-toxic | Non-toxic | Non-toxic | Non-toxic | Non-toxic | Non-toxic | Non-toxic | Activity [23]: Active; Activity [24]: 80%; Activity [25]: 50 bpm
